In assay [1] the target is T1, DNA topoisomerase 1 (Homo sapiens) (UniProt P11387).
T1 sequence (whole entry): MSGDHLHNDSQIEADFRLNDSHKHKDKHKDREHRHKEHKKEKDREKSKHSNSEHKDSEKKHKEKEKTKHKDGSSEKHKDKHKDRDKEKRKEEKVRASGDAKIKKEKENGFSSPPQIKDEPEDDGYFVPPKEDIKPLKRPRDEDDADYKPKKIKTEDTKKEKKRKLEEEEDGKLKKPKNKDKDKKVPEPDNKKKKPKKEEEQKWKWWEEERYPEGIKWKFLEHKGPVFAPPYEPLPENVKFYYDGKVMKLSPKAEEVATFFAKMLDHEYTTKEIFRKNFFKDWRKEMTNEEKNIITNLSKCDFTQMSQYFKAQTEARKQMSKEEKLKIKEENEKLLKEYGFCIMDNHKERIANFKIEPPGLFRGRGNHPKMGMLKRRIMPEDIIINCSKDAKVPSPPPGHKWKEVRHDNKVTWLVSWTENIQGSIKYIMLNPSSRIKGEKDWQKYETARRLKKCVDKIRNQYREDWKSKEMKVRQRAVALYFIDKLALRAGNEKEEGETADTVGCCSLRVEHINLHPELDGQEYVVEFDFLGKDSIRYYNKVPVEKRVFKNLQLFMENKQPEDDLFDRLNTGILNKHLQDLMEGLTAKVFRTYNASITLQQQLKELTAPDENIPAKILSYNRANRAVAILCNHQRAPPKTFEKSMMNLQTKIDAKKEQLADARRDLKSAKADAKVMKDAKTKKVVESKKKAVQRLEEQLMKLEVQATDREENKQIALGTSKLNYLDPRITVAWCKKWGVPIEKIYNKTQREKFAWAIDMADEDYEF
Description: Inhibition of human topoisomerase 1 at 200 uM using supercoiled pBR322 plasmid DNA as substrate after 15 mins by ethidium bromide staining based agarose gel electrophoresis method relative to control. In outline:
(§1)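 hTopo I (1 unit) relaxed 0.3 μg supercoiled plasmid in 50 mM Tris-HCl pH 7.5, 100 mM NaCl, 10 mM MgCl2, 1 mM DTT, 50 μg/ml BSA with varied compound concentrations, at 37°C for 15 min.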

A further assay concerns the target T2, DNA topoisomerase 1 (Homo sapiens, UniProt P11387).
T2 sequence (P11387 whole entry): T1 sequence (whole entry)
The assay is described as follows: Inhibition of human topoisomerase 1 using supercoiled pBR322 plasmid DNA as substrate after 15 mins by ethidium bromide staining based agarose gel electrophoresis method. The gist of the method: as §1

Assay [2] can be described thus: Binding affinity to d(CCTTACGTGCATAGTCATTCATGACCG) dsDNA (unknown origin) assessed as bathochromic shift at 25 uM by fluorescence spectra analysis. The gist of the method:
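The 27-bp duplex was made by annealing complementary strands 1:1 at 95°C for 2 min, then cooling to room temperature. Compound at 25 μM, with dsDNA at 0–200 μM, in 10 mM Tris-HCl pH 7.4 at room temperature; DMSO ≤5% final. Spectra and intensity were read after blank subtraction, normalized to the no-DNA signal; technical replicates, n=3.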

Another assay concerns Calf thymus DNA. Description: Binding affinity to calf thymus DNA assessed as bathochromic shift at 25 uM by fluorescence spectra analysis. The assay is classed as nucleic-acid assay. Conditions: Bos taurus. In outline:
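Compound at 25 μM, with calf thymus DNA at 0 or 400 μM, in 10 mM Tris-HCl pH 7.4 at room temperature; final DMSO ≤5%. Emission spectra were recorded from 320–600 nm to look for a bathochromic shift. DNA was dissolved in the same buffer, checked by A260/A280 (1.8–1.9) and quantified at 260 nm (ε 6600 M−1 cm−1 per nucleotide).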

Assay [3] relates to Panel NCI-60 (60 carcinoma cell lines). The assay is described as follows: Antiproliferative activity against human NCI60 cells. The format is functional.

Calls of active or inactive are those of the source. No cut-off for these calls is given here. Some results are limits rather than exact numbers.

In assay [1], `O=C(O)c1cn(Cc2ccc(-n3cccn3)cc2)c2cc(NC[C@@H]3CCNC3)c(F)cc2c1=O` had an inhibition of 10%.
`N[C@@H]1CCN(c2cc3c(cc2F)c(=O)c(C(=O)O)cn3Cc2ccc(-c3ccccc3)cc2)C1`: on DNA topoisomerase 1, the IC50 came to 63.6 µM.
Still for that read-out and setting: in the case of `NCCNc1cc2c(cc1F)c(=O)c(C(=O)O)cn2Cc1ccc(-c2ccccc2)cc1` it was 72.8 µM; in that of `COc1c(N2CC[C@@H](CN)C2)c(F)cc2c(=O)c(C(N)=O)cn(Cc3ccc(-c4ccccc4)cc3)c12`, 184 µM.
Molecule `COc1c(N2CC[C@@H](CO)C2)c(F)cc2c(=O)c(C(=O)O)cn(Cc3ccc(-c4ccccc4)cc3)c12` came in with an inhibition in assay [1] of 10%. The molecule also returned a concentration for half-maximal inhibition (IC50) on DNA topoisomerase 1 of over 200 µM.
The molecule `CN[C@@H]1CCN(c2cc3c(cc2F)c(=O)c(C(=O)O)cn3Cc2ccc(-c3ccccc3)cc2)C1` yielded an IC50 on DNA topoisomerase 1 of 34.8 µM.
On to `O=C(O)c1cn(Cc2ccc(-c3ccccc3)cc2)c2cc(N3CC4CNCC4C3)c(F)cc2c1=O` (centres undefined), for which the concentration for half-maximal inhibition (IC50) against DNA topoisomerase 1 is 33.3 µM.
Molecule `COc1c(NCCN)c(F)cc2c(=O)c(C(=O)O)cn(Cc3ccc(-c4ccccc4)cc3)c12` showed an inhibition in assay [1] of 10%. The molecule also returned an IC50 on DNA topoisomerase 1 of over 200 µM.
Taken in the same sequence, the figures for `COc1c(N2CC[C@@H](CN)C2)c(F)cc2c(=O)c(C(=O)O)cn(Cc3ccc(-n4cccn4)cc3)c12` were 10% and over 200 µM.
Take `O=C(O)c1cn(Cc2ccc(-c3ccccc3)cc2)c2cc(N3C[C@H]4CCNC[C@H]4C3)c(F)cc2c1=O`: the IC50 on DNA topoisomerase 1 was 61 µM.
As to `COc1c(N2CC[C@@H](C(N)=O)C2)c(F)cc2c(=O)c(C(=O)O)cn(Cc3ccc(-c4ccccc4)cc3)c12`, the inhibition in assay [1] amounted to 10%. At DNA topoisomerase 1, this molecule came in with an IC50 of over 200 µM.
As for `CNCCNc1c(F)cc2c(=O)c(C(=O)O)cn(Cc3ccc(-c4ccccc4)cc3)c2c1OC`, the inhibition in assay [1] came to 10%. The same molecule yielded an IC50 against DNA topoisomerase 1 of over 200 µM.
On to `COc1c(F)c(F)cc2c(=O)c(C(=O)O)cn(Cc3ccc(-c4ccccc4)cc3)c12`, for which the inhibition entry in assay [1] is “inactive”.
On DNA topoisomerase 1, `COc1c(N2CC[C@@H](N)C2)c(F)cc2c(=O)c(C(=O)O)cn(Cc3ccc(-c4ccccc4)cc3)c12` yielded a concentration for half-maximal inhibition (IC50) of 92.2 µM.
`CNC(=O)c1cn(Cc2ccc(-c3ccccc3)cc2)c2c(OC)c(NC)c(F)cc2c1=O`: the inhibition entry in assay [1] was “inactive”.
At DNA topoisomerase 1, `COc1c(N2CC[C@@H](N)C2)c(F)cc2c(=O)c(C(=O)O)cn(Cc3ccc(-c4ccc(F)cc4)cc3)c12` had an IC50 of 58.6 µM.
Consider `O=C(O)c1cn(Cc2ccc(-n3cccn3)cc2)c2cc(N3C[C@H]4CCNC[C@H]4C3)c(F)cc2c1=O`, for which the half-inhibitory concentration (IC50) on DNA topoisomerase 1 came out at 31.3 µM.
`NC[C@@H]1CCN(c2ccc3c(=O)c(C(=O)O)cn(Cc4ccc(-c5ccccc5)cc4)c3c2)C1`: on DNA topoisomerase 1, the IC50 stood at 61.2 µM.
Regarding `NC[C@@H]1CCN(c2cc3c(cc2F)c(=O)c(C(=O)O)cn3Cc2nc(-c3ccncc3)no2)C1`, the inhibition in assay [1] came out at 10%. The half-maximal inhibitory concentration (IC50) on DNA topoisomerase 1 was over 200 µM.
Consider `CNC(=O)c1cn(Cc2ccc(-c3ccccc3)cc2)c2c(OC)c(N3CC[C@@H](CN)C3)c(F)cc2c1=O`, for which the IC50 on DNA topoisomerase 1 amounted to 82.1 µM.
The same measure, in the same setting: in the case of `CN[C@@H]1CCN(c2c(F)cc3c(=O)c(C(=O)O)cn(Cc4ccc(-c5ccccc5)cc4)c3c2OC)C1` it was 57.7 µM; in that of `COC(=O)c1cn(Cc2ccc(-c3ccccc3)cc2)c2c(OC)c(N3CC[C@@H](CN)C3)c(F)cc2c1=O`, 71.4 µM; in that of `O=C(O)c1cn(Cc2ccc(-n3cccn3)cc2)c2cc(N3CC4CNCC4C3)c(F)cc2c1=O` (centres undefined), 173 µM.
The same measure, in the same setting: in the case of `CNCCCNc1cc2c(cc1F)c(=O)c(C(=O)O)cn2Cc1ccc(-c2ccccc2)cc1` it was 63.6 µM; in that of `CNCCCCNc1cc2c(cc1F)c(=O)c(C(=O)O)cn2Cc1ccc(-c2ccccc2)cc1`, 88.3 µM; in that of `CNCCCNc1c(F)cc2c(=O)c(C(=O)O)cn(Cc3ccc(-c4ccccc4)cc3)c2c1OC`, 101 µM.
Same read-out and setting: then `COc1c(N2CC[C@@H](CN)C2)c(F)cc2c(=O)c(C(=O)O)cn(Cc3ccc(-c4ccc(F)cc4)cc3)c12`, with 60.9 µM.
`COc1c(N2CC[C@@H](CN)C2)c(F)cc2c(=O)c(C(=O)NO)cn(Cc3ccc(-c4ccccc4)cc3)c12`: at DNA topoisomerase 1, the IC50 amounted to 35.9 µM.
`CNC[C@@H]1CCN(c2cc3c(cc2F)c(=O)c(C(=O)O)cn3Cc2ccc(-n3cccn3)cc2)C1` displayed an inhibition in assay [1] of 10%. For the same molecule, the IC50 at DNA topoisomerase 1 is over 200 µM.
Molecule `NC[C@@H]1CCN(c2cc3c(cc2F)c(=O)c(C(=O)O)cn3Cc2ccc(-n3cccn3)cc2)C1` gave an IC50 on DNA topoisomerase 1 of 91.6 µM.
On the same count and under the same terms, then `NC[C@@H]1CCN(c2cc3c(cc2F)c(=O)c(C(=O)O)cn3Cc2ccc(-c3ccc(F)cc3)cc2)C1`, with 69.6 µM.
Turning to `O=C(O)c1cn(Cc2ccc(-c3ccccc3)cc2)c2cc(NC[C@@H]3CCNC3)c(F)cc2c1=O`, at DNA topoisomerase 1, the IC50 came out at 104 µM.
On to `CNCCCCNc1c(F)cc2c(=O)c(C(=O)O)cn(Cc3ccc(-c4ccccc4)cc3)c2c1OC`, for which, in assay [1], the inhibition was 10%. The molecule also showed an IC50 at DNA topoisomerase 1 of over 200 µM.
In turn, `COc1c(N2CC[C@@H](CN)C2)c(F)cc2c(=O)c(C(=O)O)cn(Cc3cc(-c4ccccc4)no3)c12` came in with an IC50 at DNA topoisomerase 1 of 178 µM.
Consider `NC[C@@H]1CCN(c2cc3c(cc2F)c(=O)c(C(=O)O)cn3Cc2ccc(-c3ccccc3)cc2)C1`, for which the result (in assay [2]; in the assay with Calf thymus DNA) was inactive. For the same molecule, the 50% inhibitory concentration (IC50) at DNA topoisomerase 1 was 15.6 µM.
Molecule `CNCCNc1cc2c(cc1F)c(=O)c(C(=O)O)cn2Cc1ccc(-c2ccccc2)cc1` came in with an inhibition in assay [1] of 10%. Besides, the IC50 against DNA topoisomerase 1 was over 200 µM.
In the case of `CNC[C@@H]1CCN(c2cc3c(cc2F)c(=O)c(C(=O)O)cn3Cc2ccc(-c3ccccc3)cc2)C1`, at DNA topoisomerase 1, the 50% inhibitory concentration (IC50) was determined as 168 µM.
Same read-out and setting: then `O=C(O)c1cn(Cc2ccc(-n3cccn3)cc2)c2cc(NC[C@H]3CCNC3)c(F)cc2c1=O`, with 187 µM; and `O=C(O)c1cn(Cc2ccc(-c3ccccc3)cc2)c2cc(NC[C@H]3CCNC3)c(F)cc2c1=O`, with 100 µM.
Still for that read-out and setting: then `NC[C@@H]1CCN(c2cc3c(cc2F)c(=O)c(C(=O)O)cn3Cc2cc(-c3ccccc3)no2)C1`, with 58.3 µM.
As to `COc1c(N2CC[C@@H](CN)C2)c(F)cc2c(=O)c(C(=O)O)cn(Cc3ccc4ccccc4c3)c12`, growth in assay [3] was halved (GI50) at 3100 nM.
As to `NC[C@@H]1CCN(c2ccc3c(=O)c(C(=O)O)cn(Cc4ccc(-n5cccn5)cc4)c3c2)C1`, the IC50 at DNA topoisomerase 1 was determined as 61 µM.
On to `COc1c(N2CC[C@@H](CN)C2)c(F)cc2c(=O)c(C(=O)O)cn(Cc3ccc(-c4ccccc4)cc3)c12`, for which the result (in assay [2]; in the assay with Calf thymus DNA) was inactive. In addition, halving of growth in assay [3] (GI50) required 1900 nM.
Turning to `CC(c1nc(-c2ccncc2)no1)n1cc(C(=O)O)c(=O)c2cc(F)c(N3CC[C@@H](CN)C3)cc21` (some centres undefined), the inhibition in assay [1] came out at 10%. This molecule had an IC50 against DNA topoisomerase 1 of over 200 µM.
`CNC[C@@H]1CCN(c2c(F)cc3c(=O)c(C(=O)O)cn(Cc4ccc(-c5ccccc5)cc4)c3c2OC)C1`: on DNA topoisomerase 1, the midpoint of inhibition, the IC50, lay at 155 µM.

The inhibition is the relative decrease from the control value, in per cent. Usually IC50 stands for the point on the concentration scale where inhibition reaches its midpoint. A word on the GI50: it is the concentration that inhibits growth by half. Low readings indicate greater sensitivity of the cells, high ones lower sensitivity of the cells.

These data come from ChEMBL document CHEMBL4346697, “Probing structural requirements for human topoisomerase I inhibition by a novel N1-Biphenyl fluoroquinolone” (Eur J Med Chem, 2019).
